This note sets out measurements from ChEMBL document CHEMBL4673404, “Covalent Inhibition of Wild-Type HIV-1 Reverse Transcriptase Using a Fluorosulfate Warhead” (ACS Med Chem Lett, 2021).

A short description of data set [1]: Cytotoxicity against human MT2 cells assessed as cell growth inhibition after 5 days by MTT assay. It is filed as cell-based. The following applies: time 5 day. In outline: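 Human MT-2 T-cells were used in the same assay as the HIV-1 IIIB infection-protection test. CC50 was taken as the concentration inhibiting MT-2 cell growth by 50%, with measurements in triplicate.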
On the technique in general: Tetrazolium dyes change colour on reduction, which living cells bring about.

For data set [2], the target named is T1, Human immunodeficiency virus type 1 reverse transcriptase (Human immunodeficiency virus 1, UniProt Q72547). Kind of data set: Covalent inhibition of recombinant wild type HIV-1 reverse transcriptase using poly(rA)350/oligo(dT)16 as template/primer preincubated followed by substrate addition measured after 30 mins by pico-green reagent based fluorescence analysis.

Data set [3] concerns the target T1, Human immunodeficiency virus type 1 reverse transcriptase. Kind of data set: Inhibition of recombinant wild type HIV-1 reverse transcriptase using poly(rA)350/oligo(dT)16 as template/primer preincubated for 1 hr followed by substrate addition measured after 30 mins by pico-green reagent based fluorescence analysis. In outline: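 Recombinant wild-type HIV-1 RT preincubated 1 h with inhibitor or DMSO. Substrate of r(A)350 template and d(T)16 primer then added, 30 min at room temperature. Quenched with EDTA, product detected with PicoGreen by fluorescence (ex 485/em 520 nm). Triplicate runs, normalized to DMSO controls to give IC50.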

Data set [4] shares this target. Kind of data set: Covalent inhibition of recombinant wild type HIV-1 reverse transcriptase using poly(rA)350/oligo(dT)16 as template/primer preincubated followed by substrate addition measured after 48 hrs by pico-green reagent based fluorescence analysis. In outline: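 Recombinant WT HIV-1 RT preincubated with inhibitor or DMSO control (1 h for line 3, 48 h for line 4). Substrate solution with r(A)350 template and d(T)16 primer then added, reacted 30 min at room temperature, and quenched with EDTA. Product quantified with PicoGreen by fluorescence (ex 485, em 520 nm). Triplicate runs, normalized to DMSO controls to give IC50.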

Data set [5] in a line: Covalent inhibition of HIV-1 reverse transcriptase Tyr181Cys mutant. Further details: species or system Human immunodeficiency virus 1.

For `N#Cc1cc(Cl)cc(Oc2cc(OS(=O)(=O)F)ccc2Cl)c1`, in data set [1], the CC50 (as a rule, the concentration at which the toxic effect on the cells reaches its halfway point) at 120 h stood at 78 µM. Moreover, the IC50 (usually the point on the concentration scale where inhibition reaches its midpoint) in data set [2] is 0.833 µM.
For the compound `N#Cc1cc(Cl)cc(Oc2cc(OS(=O)(=O)F)ccc2OCCn2ccc(=O)[nH]c2=O)c1`, in data set [1], the CC50 at 120 h worked out at 100 µM.
Consider `N#Cc1cc(Cl)cc(Oc2ccc(S(=O)(=O)F)cc2OCCn2ccc(=O)[nH]c2=O)c1`, for which, in data set [1], the CC50 at 120 h is 90 µM. In addition, the IC50 in data set [2] was 5 µM.
As for `N#C/C=C/c1cc(Cl)cc(Oc2ccc(Cl)cc2OCCn2ccc(=O)[nH]c2=O)c1`, the CC50 at 120 h in data set [1] came to 10 µM. Further, the 50% inhibitory concentration (IC50) in data set [3] is 0.003 µM.
In the case of `N#Cc1cc2c(Oc3ccc(OS(=O)(=O)F)cc3OCCn3ccc(=O)[nH]c3=O)cc(F)cn2c1`, the cytotoxic concentration (CC50) at 120 h in data set [1] was determined as 55 µM. Further, the IC50 amounted to 0.429 µM in data set [4], 0.064 µM in data set [2] and 0.063 µM in data set [5].
`Cn1c(=O)ccn(CCOc2cc(S(=O)(=O)F)ccc2Oc2cc(Cl)cc(C#N)c2)c1=O`: the CC50 at 120 h in data set [1] came out at 60 µM. Further, the IC50 in data set [2] is 0.375 µM.
For `Cn1c(=O)ccn(CCOc2cc(OS(=O)(=O)F)ccc2Oc2cccn3cc(C#N)cc23)c1=O`, the CC50 at 120 h in data set [1] is 75 µM. Also, the IC50 in data set [4] came out at 1.11 µM; in data set [2] it was 0.164 µM; in data set [5], 0.202 µM.
As to `Cc1cc(/C=C/C#N)cc(C)c1Nc1ccnc(Nc2ccc(C#N)cc2)n1` [RILPIVIRINE], the CC50 at 120 h in data set [1] came to 8 µM. Besides, the IC50 in data set [2] was determined as 0.038 µM.
For `N#C/C=C/c1cc(F)cc(Oc2ccc(OS(=O)(=O)F)cc2OCCn2ccc(=O)[nH]c2=O)c1`, in that order: 42 µM and 0.15 µM.
For `N#Cc1cc(Cl)cc(Oc2ccc(OS(=O)(=O)F)cc2Cl)c1`, in that order: 50 µM and 4.9 µM.
Take `N#Cc1cc(Cl)cc(Oc2ccc(OS(=O)(=O)F)cc2OCCn2ccc(=O)[nH]c2=O)c1`: in data set [1], the CC50 at 120 h is 66 µM. Besides, the IC50 in data set [4] worked out at 0.163 µM; in data set [2], 0.103 µM; in data set [5], 0.045 µM.
In the case of `N#Cc1cc2c(Oc3ccc(OS(=O)(=O)F)cc3OCCn3ccc(=O)[nH]c3=O)cc(Cl)cn2c1`, the CC50 at 120 h in data set [1] amounted to 26 µM. In addition, the IC50 turned out to be 0.0424 µM in data set [2] and 0.041 µM in data set [5].
`Cn1c(=O)ccn(CCOc2cc(OS(=O)(=O)F)ccc2Oc2cc(Cl)cc(C#N)c2)c1=O`: the CC50 at 120 h in data set [1] worked out at 40 µM. In addition, in data set [2], the IC50 was determined as 0.246 µM.
As for `Cc1ccnc2c1NC(=O)c1cccnc1N2C1CC1` [NEVIRAPINE], in data set [1], the CC50 at 120 h is above 100 µM.
Regarding `N#Cc1ccc2c(Oc3ccc(OS(=O)(=O)F)cc3OCCn3ccc(=O)[nH]c3=O)cc(Cl)cc2c1`, the CC50 at 120 h in data set [1] came out at 15 µM. Moreover, in data set [2], the IC50 was found to be 0.0147 µM.
For `N#Cc1ccc2c(Oc3ccc(OS(=O)(=O)F)cc3OCCn3ccc(=O)[nH]c3=O)cccc2c1`, in that order: 62 µM and 0.0823 µM.
Consider `N#C/C=C/c1cc(Cl)cc(Oc2ccc(OS(=O)(=O)F)cc2OCCn2ccc(=O)[nH]c2=O)c1`, for which the half-maximal cytotoxic concentration (CC50) at 120 h in data set [1] is 45 µM. Also, the IC50 in data set [2] came to 0.119 µM.
